Assay results taken from ChEMBL document CHEMBL2163309, “Discovery of novel 2-aryl-4-benzoyl-imidazole (ABI-III) analogues targeting tubulin polymerization as antiproliferative agents” (J Med Chem, 2012).
Active and inactive are the calls of the source. The calls are words filed in the database; no cut-off is given here.

Experiments:
[1] = organism: Bos taurus; test: Inhibition of bovine brain tubulin polymerization measured for every 1 min for 20 mins by spectrophotometer analysis
Summary of the method: (§1)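 Bovine brain tubulin (>97% pure), 0.4 mg per assay, exposed to test compound at 5 or 10 μM in 5% DMSO vehicle, with a DMSO-only control and colchicine 5 μM as positive control. Polymerization followed by absorbance at 340 nm at 37 °C, read every minute for 20 min. Percent inhibition of polymerization taken at 20 min.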

[2] = organism: Bos taurus; test: Inhibition of bovine brain tubulin polymerization at 5 uM measured for every 1 min for 20 mins by spectrophotometer analysis; summary of the method: as §1
[3] = organism: Bos taurus; test: Inhibition of bovine brain tubulin polymerization at 10 uM measured for every 1 min for 20 mins by spectrophotometer analysis; summary of the method: as §1
[4] = Antiproliferative activity against human paclitaxel-resistant PC3-TxR cells after 48 hrs by SRB assay; type: functional, cell-based
[5] = system: DU-145; test: Antiproliferative activity against human DU145 cells after 48 hrs by SRB assay; type: functional, cell-based; conditions: DU-145, 48 h
Summary of the method: (§2)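 Run as part of a panel of two human metastatic melanoma lines (A375, WM164) and three human prostate cancer lines (LNCaP, PC-3, Du 145), following previously described methods. Colchicine served as the positive control.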

[6] = system: PC-3; test: Antiproliferative activity against human PC3 cells after 48 hrs by SRB assay; type: functional, cell-based; conditions: PC-3, 48 h
[7] = system: LNCaP; test: Antiproliferative activity against human LNCAP cells after 48 hrs by SRB assay; type: functional, cell-based
[8] = Antiproliferative activity against human WM164 cells after 48 hrs by SRB assay; type: functional, cell-based; conditions: WM164, 48 h
[9] = system: A-375; test: Antiproliferative activity against human A375 cells after 48 hrs by SRB assay; type: functional, cell-based; conditions: A-375, 48 h; summary of the method: as §2
[10] = organism: Homo sapiens; conditions: 10 to 1000 nM
[11] = system: PC-3; test: Resistance index, ratio of IC50 for human paclitaxel-resistant PC3-TxR cells to IC50 for human PC3 cells

SMILES | inhibition [1] | inhibition [2] | inhibition [3] | IC50 [6] | IC50 [4] | IC50 [5] | IC50 [7] | IC50 [8] | IC50 [9] | inhibition [10] | Ratio IC50 [11]
COc1cc(C(=O)c2cnc(-c3c[nH]c4ccccc34)[nH]2)cc(OC)c1OC [SABIZABULIN] | Dose-dependent effect | 70% | Active | 3.7 nM | 3.7 nM | 3.9 nM | 2.8 nM | 5.3 nM | 3.2 nM | inactive | 1
COc1cc2c(c(OC)c1OC)-c1ccc(OC)c(=O)cc1[C@@H](NC(C)=O)CC2 [COLCHICINE] |  |  |  | 11.5 nM |  | 11.2 nM | 16.3 nM | 29 nM | 20.6 nM |  | 
COc1cc(C(=O)c2c[nH]c(-c3csc4ccccc34)n2)cc(OC)c1OC | Dose-dependent effect | inactive | 30% | 20.8 nM | 98.6 nM | 51.2 nM | 29.1 nM | 45.7 nM | 41 nM |  | 0.9

Now from value to compound, other results behind:

inhibition [1] | inhibition [2] | inhibition [3] | IC50 [6] | SMILES | IC50 [4] | IC50 [5] | IC50 [7] | IC50 [8] | IC50 [9] | inhibition [10] | Ratio IC50 [11]
Dose-dependent effect | 30% | 60% | 33.3 nM | COc1cc(C(=O)c2c[nH]c(-c3coc4ccccc34)n2)cc(OC)c1OC | 42.8 nM | 45 nM | 14.1 nM | 73.6 nM | 53.4 nM |  | 1
 |  |  | 0.4 nM | CC(=O)O[C@H]1C(=O)[C@@]2(C)[C@H]([C@H](OC(=O)c3ccccc3)[C@]3(O)C[C@H](OC(=O)[C@H](O)[C@@H](NC(=O)c4ccccc4)c4ccccc4)C(C)=C1C3(C)C)[C@]1(OC(C)=O)CO[C@@H]1C[C@@H]2O [PACLITAXEL] | 188 nM |  |  |  |  |  | 
Dose-dependent effect | 65% | 80% | 20.8 nM | COc1cc(C(=O)c2cn(C)c(-c3cn(C)c4ccccc34)n2)cc(OC)c1OC | 22.4 nM | 76.5 nM | 35.9 nM | 24.2 nM | 18.8 nM |  | 1.1
Dose-dependent effect | 67% | 85% | 33.3 nM | COc1cc(C(=O)c2c[nH]c(-c3cn(S(=O)(=O)c4ccccc4)c4ccccc34)n2)cc(OC)c1OC | 27.6 nM | 189 nM | 107 nM | 166 nM | 414 nM |  | 0.9
